SENP6 block – inhibitors of human SENP6 protease | Recombinant SENP6 catalytic domain, aminoluciferin luminescence | inhibition, % at 10 µM | 330,000 tested, 1.8% active | AID 2599;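 active = inhibition above about 50% at the single tested dose, limit read from the data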;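 also: plate controls were DMSO wells with enzyme for no effect and DMSO wells lacking enzyme for full effect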
SENP7 inh – inhibitors of human SENP7 protease; inhibition, % at 5 µM; 330,000 tested, 1.5% active; recombinant SENP7, Z-RLRGG-aminoluciferin luminescence, 40 min; AID 434973; Q9BQF6;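 active = inhibition above about 50% at the single test dose, limit read from the data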;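 also: plate controls were DMSO with enzyme for no effect and no enzyme buffer wells for full effect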
Target sequence (Q9BQF6 706-1050 limits assumed): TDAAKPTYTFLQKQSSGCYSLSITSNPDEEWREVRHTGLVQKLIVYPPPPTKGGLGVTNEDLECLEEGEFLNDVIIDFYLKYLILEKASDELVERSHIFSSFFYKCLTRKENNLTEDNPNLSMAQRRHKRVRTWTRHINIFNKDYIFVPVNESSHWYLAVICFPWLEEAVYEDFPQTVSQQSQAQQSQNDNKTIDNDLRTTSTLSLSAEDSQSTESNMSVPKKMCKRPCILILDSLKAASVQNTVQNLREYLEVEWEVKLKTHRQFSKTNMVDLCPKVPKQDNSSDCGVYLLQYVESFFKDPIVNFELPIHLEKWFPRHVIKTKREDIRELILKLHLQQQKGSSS
SENP8 block-1 – SENP8 (human) protease inhibition; recombinant SENP8, Nedd8 substrate fluorescence; inhibition, % at 20 µM; 360,000 tested, 0.64% active; AID 602440; in the data active = inhibition mostly above about 40%, no sharp cut-off; inactive = mostly below about 27%
SENP1 inh – blocks the human SENP1 SUMO protease catalytic domain | inhibition, % at 10 µM | recombinant SENP1 catalytic domain, CyPet-SUMO1-YPet FRET cleavage | 360,000 tested, 0.21% active | AID 624204 | Q9P0U3;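 active = inhibition at least 30% at 10 µM, raw YFP signal under a set limit, fluorescence ratio 0.5 to 1.5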;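 also: 0% = enzyme with DMSO and 100% = no enzyme wells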
Target sequence (Q9P0U3 419-644 limits assumed): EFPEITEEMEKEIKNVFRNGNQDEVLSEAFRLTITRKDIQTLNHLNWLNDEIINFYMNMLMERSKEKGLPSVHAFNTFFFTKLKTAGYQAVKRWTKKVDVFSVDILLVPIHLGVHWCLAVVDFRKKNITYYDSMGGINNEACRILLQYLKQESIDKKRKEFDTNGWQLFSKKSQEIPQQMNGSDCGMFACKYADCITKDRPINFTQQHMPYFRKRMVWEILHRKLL
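system = hSENP1 catalytic domain, recombinant | reagent = SFCypet-SUMO1-SFYpet substrate at 25 nM | doses = one dose per compound, 10 µM, 0.5% DMSO | incubation = enzyme reaction for 50 min at room temperature, dark | measured by = FRET, CFP and YFP emission | controls = no-enzyme low, enzyme-DMSO high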
SENP8 block-2 – blocks the human protease SENP8. inhibition, % at 10 µM. AID 2540. 330,000 tested, 1.2% active. purified SENP8, Z-RLRGG-aminoluciferin cleavage, luminescence. Q96LD8; in the data active = inhibition above about 50%
SENP8 confirm – human SENP8 inhibition, confirmed; shares compounds with SENP7 inh; Recombinant SENP8, Z-RLRGG-aminoluciferin luminescence, 60 min; inhibition, % at 12.5 µM; 6,200 tested, 40% active; AID 488912;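 active = mean inhibition across replicates above about 50%, limit read from the data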
SENP6 conf – confirmation of human SENP6 protease inhibitors | shares compounds with SENP7 inh | recombinant SENP6, Z-RLRGG-aminoluciferin luminescence | inhibition, % at 12.5 µM | 6,200 tested, 58% active | AID 488915
SENP7 conf – confirmation of human SENP7 protease inhibitors | inhibition, % at 12.5 µM | AID 488917 | 6,200 tested, 69% active | shares compounds with SENP7 inh | recombinant SENP7, Z-RLRGG-aminoluciferin luminescence, 40 min
Casp3 select – caspase-3 inhibition (SENP selectivity assay). AID 488918. 6,200 tested, 60% active. purified caspase-3, Z-DEVD-aminoluciferin luminescence, 60 min. shares compounds with SENP7 inh. inhibition, % at 12.5 µM;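 active = mean inhibition above about 50%, limit read from the data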;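 also: plate controls were enzyme with DMSO for no effect and wells without caspase-3 for full effect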
Luc interf – interferes with luciferase luminescence in SENP counter-screen; 6,200 tested, 39% active; Pre-incubated SENP8/Z-RLRGG-aminoluciferin, luciferase luminescence interference; inhibition, % at 12.5 µM; shares compounds with SENP7 inh;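 active = mean inhibition above about 50% when retested at one dose, limit read from the data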;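 also: plate controls were DMSO wells with completed reaction for no effect and substrate without enzyme for full effect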
Numbers without * were called inactive; · = no result given. A selection: hits, their analogues and other compounds. The true share with any hit is near 2.5%.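 The calls were made as follows, unless noted: active = mean inhibition above about 50% in the one-dose retest (limit read from the data); inactive = the rest.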

SMILES	SENP6 block	SENP7 inh	SENP8 block-1	SENP1 inh	SENP8 block-2	SENP8 confirm	SENP6 conf	SENP7 conf	Casp3 select	Luc interf
COc1ccc(S(=O)(=O)Nc2c(NC3CCCCC3)c3ccccc3oc2=O)cc1	2	13	-58	0	0	·	·	·	·	·
NS(=O)(=O)c1cc(Br)c2c(c1)S(=O)(=O)NCN2	·	·	12	2	·	·	·	·	·	·
COc1ccc(N=C(C)C2=C(O)c3ccccc3C2=O)cc1	87*	77*	16	3	73*	30	74*	71*	39	12
CCN(C(=O)CSc1nc2scc(-c3ccccc3)c2c(=O)n1N)C1CCS(=O)(=O)C1 (stereo not drawn)	·	·	-3	-1	·	·	·	·	·	·
COc1ccc(C(=O)NCC(=O)N/N=C/c2ccco2)cc1OC	101*	-7	14	-1	-10	7	7	14	7	7
Cc1ccc(NC(=O)c2noc3c2CCCCC3)cc1C	44	62*	11	3	9	14	13	27	18	9
CC(C)N=C1NN=C(c2ccc(F)cc2)CS1	65*	79*	4	1	73*	84*	85*	99*	96*	89*
COc1cc(C(=O)N2CCN(S(=O)(=O)c3cccc(F)c3)CC2)ccc1OCC(=O)N1CCOCC1	7	-4	8	1	5	·	·	·	·	·
O=C(Nc1cc(C(=O)N2CCCC2)ccc1N1CCCC1)c1ccccc1F	13	-1	6	-3	1	·	·	·	·	·
Clc1ccc(-c2cc3ccccc3[nH]2)cc1	71*	44	-278	-7	31	11	42	78*	11	26
CC(=O)OCCNc1cc(SC(C)C)c2nonc2c1[N+](=O)[O-]	56*	13	25	-27	10	8	5	10	6	1
COc1cc(/C=C(\C#N)c2nc3ccccc3[nH]2)ccc1OC(=O)c1ccco1	75*	73*	-428	-28	83*	66*	67*	99*	86*	27
O=C(Nc1cccc([N+](=O)[O-])c1)c1ccc2ccccc2c1O	90*	92*	5	3	92*	-4	30	28	27	0
COC(=O)c1ccc(Cn2c(C)c(C(=O)NCc3cccc([N+](=O)[O-])c3)sc2=O)o1	·	·	1	-1	·	·	·	·	·	·
O=C(Nc1ccc(Cl)cc1[N+](=O)[O-])c1ccc2c(c1)OCCO2	17	64*	9	3	-16	15	10	8	6	-5
O=C(c1cc(-c2cccc(O)c2)on1)N1CCCC1	50*	18	15	-5	17	45	40	78*	70*	38
c1ccc(-c2nc3ccccc3[nH]2)nc1	69*	75*	-29	0	48	61*	60*	88*	90*	70*
Cc1cc(NC(=O)CSc2nnc(C3COc4ccccc4O3)n2C)no1 (stereo not drawn)	7	1	11	0	-5	·	·	·	·	·
COC(=O)c1ccc2nc(-c3ccc(F)cc3)c(Cc3ccsc3)n2c1	·	·	-369	-14	·	·	·	·	·	·
O=C(Nc1ccccc1)N1CC=C(c2ccc(F)cc2)CC1	52*	35	-21	-2	0	25	18	59*	30	42
Nc1ccc2nc(-c3ccccc3)c(-c3ccccc3)nc2c1	21	12	-221	-32	1	·	·	·	·	·
O=C(Nc1nc2c(s1)CCCC2)c1ccc(Br)o1	91*	88*	-40	-3	86*	90*	91*	99*	91*	87*
Cc1cc(C(=O)Nc2nnc(C(F)(F)F)s2)no1	-7	10	-22	0	-6	·	·	·	·	·
Cc1ccc(C(=O)Nc2nc3ccccc3s2)s1	91*	85*	-113	-4	73*	57*	83*	97*	76*	49
Cc1ccc(C(C)C)cc1OCC(=O)Nc1ccc(-n2cnnn2)cc1	-14	14	-1	0	-13	·	·	·	·	·
SMILES	SENP6 block	SENP7 inh	SENP8 block-1	SENP1 inh	SENP8 block-2	SENP8 confirm	SENP6 conf	SENP7 conf	Casp3 select	Luc interf
Cc1ccc(NC(=O)CSCC(=O)Nc2cc(Cl)ccc2N2CCOCC2)cc1	-4	9	10	1	3	·	·	·	·	·
COc1cc(/C=N/N=C(\N)c2nonc2N)ccc1O	93*	94*	14	12	89*	93*	92*	99*	94*	92*
Cc1ccc(F)c(S(=O)(=O)NC(=O)C2(C)CCN2C(=O)Cc2ccc(-c3ccccc3)cc2)c1 (stereo not drawn)	·	·	12	2	·	·	·	·	·	·
CCOC(=O)C1=CC[C@@H](c2ccccc2)N(S(=O)(=O)c2ccc(C)cc2)[C@H]1C#N	·	·	4	2	·	·	·	·	·	·
Cc1cc(O)c2c(c1)C(=O)c1cc(O)cc(O)c1C2=O	97*	80*	26	11	94*	96*	98*	102*	94*	81*
COc1ccc2nc(NC(=O)c3cnccn3)sc2c1	17	76*	3	-5	49	16	49	82*	80*	21
COc1cccc(NC(=O)CN(C)C(=O)C23CC4CC(CC(Cl)(C4)C2)C3)c1	-2	-9	10	0	-7	·	·	·	·	·
CCCCN1C=CC(=C2C(=O)c3ccccc3C2=O)C=C1	92*	78*	12	23	89*	-2	92*	100*	95*	41
O=C1C(=C(O)c2ccccc2)C(=O)c2ccccc21	74*	-2	66*	7	47	9	10	-1	0	-5
Cn1c(CNc2ccc(F)cc2)nc2ccccc21	80*	78*	20	0	58*	72*	72*	92*	87*	75*
O=C(/C=C\Nc1cccc(F)c1)c1ccc2c(c1)OCO2	94*	96*	-182	-57	56*	79*	87*	92*	84*	28
O=C(N/N=C/c1ccc(Sc2ccccn2)o1)c1cc2ccccc2cc1O	94*	64*	-61	13	93*	90*	97*	101*	92*	76*
Cc1ccc(C)c(NC(=S)c2ccc3ccccc3n2)c1	45	39	12	-2	14	·	·	·	·	·
